Experimental data reported in ChEMBL document CHEMBL1157524, “Synthesis and SAR of a mGluR5 allosteric partial antagonist lead: unexpected modulation of pharmacology with slight structural modifications to a 5-(phenylethynyl)pyrimidine scaffold” (Bioorg Med Chem Lett, 2008).

Tests used:
[1] = biological target: Metabotropic glutamate receptor 5 (Rattus norvegicus) (UniProt P31424); assay: (§1) Antagonist activity at rat mGluR5 expressed in HEK293A cells assessed as inhibition of glutamate-induced calcium fluorescence; assay type: functional, cell-based; design: concentration or dose not given beside the values; conditions: HEK293-A
[2] = biological target: T1, Metabotropic glutamate receptor 5 (Rattus norvegicus, UniProt P31424); assay: Activity at rat mGluR5 expressed in HEK293A cells; assay type: cell-based, HEK293-A
[3] = biological target: Metabotropic glutamate receptor 5 (Rattus norvegicus) (UniProt P31424); assay: Induction of rat mGluR5 activation expressed in HEK293A cells assessed as maximal response in presence of glutamate; assay type: cell-based; conditions: HEK293-A
In short: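 Potentiator mode in rat mGluR5 HEK293A cells loaded with Fluo4-AM (4.0 µM, 45 min, 37 °C) in HBSS/20 mM Hepes/2.5 mM probenecid, pH 7.4. Compound added at 19 s, then submaximal glutamate (150–165 nM) at 109 s. Calcium fluorescence read and compared with maximal glutamate response. Vehicle 0.3% DMSO. Triplicate on three days.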

[4] = biological target: T1, Metabotropic glutamate receptor 5; assay: as §1; assay type: functional, cell-based, HEK293-A
[5] = biological target: T1, Metabotropic glutamate receptor 5; assay: Displacement of [3H]methoxy-PEPy from rat mGluR5 expressed in HEK293A cells; assay type: cell-based, HEK293-A
In short: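 Membranes from HEK293A cells with rat mGluR5 were incubated with 2 nM (final) [³H]methoxy-PEPy in 50 mM Tris, 0.9% NaCl, pH 7.4. Incubation was 60 min at room temperature with shaking. Bound ligand was separated by GF/B filtration with four buffer washes and counted by scintillation. MPEP defined nonspecific binding. Triplicate on three days.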

Chain of Metabotropic glutamate receptor 5 (Rattus norvegicus) (P31424 21-1203 limits assumed): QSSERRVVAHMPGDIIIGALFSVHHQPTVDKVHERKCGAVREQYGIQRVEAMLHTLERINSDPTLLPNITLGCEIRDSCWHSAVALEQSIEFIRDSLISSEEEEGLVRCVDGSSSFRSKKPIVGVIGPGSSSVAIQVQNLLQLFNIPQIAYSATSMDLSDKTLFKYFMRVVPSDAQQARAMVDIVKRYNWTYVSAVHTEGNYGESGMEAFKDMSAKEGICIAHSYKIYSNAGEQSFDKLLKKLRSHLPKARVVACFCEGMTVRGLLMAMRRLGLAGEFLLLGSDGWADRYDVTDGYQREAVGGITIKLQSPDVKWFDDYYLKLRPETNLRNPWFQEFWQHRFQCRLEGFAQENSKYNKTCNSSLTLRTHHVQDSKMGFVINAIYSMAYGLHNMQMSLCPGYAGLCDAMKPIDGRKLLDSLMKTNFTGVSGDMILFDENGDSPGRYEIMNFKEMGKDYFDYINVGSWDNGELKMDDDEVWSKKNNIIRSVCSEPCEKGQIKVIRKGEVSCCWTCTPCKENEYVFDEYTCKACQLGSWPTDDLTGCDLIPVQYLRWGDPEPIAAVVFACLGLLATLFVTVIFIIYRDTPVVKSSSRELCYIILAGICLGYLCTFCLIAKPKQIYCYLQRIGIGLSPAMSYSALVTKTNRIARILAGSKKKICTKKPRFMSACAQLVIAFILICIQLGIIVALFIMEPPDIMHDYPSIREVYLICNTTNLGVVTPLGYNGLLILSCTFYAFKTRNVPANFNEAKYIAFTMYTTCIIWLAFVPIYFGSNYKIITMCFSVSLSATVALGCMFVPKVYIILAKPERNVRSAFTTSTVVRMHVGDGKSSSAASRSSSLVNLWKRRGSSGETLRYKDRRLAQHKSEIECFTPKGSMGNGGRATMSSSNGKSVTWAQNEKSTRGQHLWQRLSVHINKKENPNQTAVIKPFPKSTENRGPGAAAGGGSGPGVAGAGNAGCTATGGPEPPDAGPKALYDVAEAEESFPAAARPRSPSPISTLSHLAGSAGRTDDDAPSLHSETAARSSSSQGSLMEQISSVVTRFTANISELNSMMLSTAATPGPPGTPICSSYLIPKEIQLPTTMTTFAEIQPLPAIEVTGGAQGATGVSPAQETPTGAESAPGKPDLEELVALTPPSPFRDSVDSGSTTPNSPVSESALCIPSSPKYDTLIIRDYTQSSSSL
T1 sequence (P31424 whole entry): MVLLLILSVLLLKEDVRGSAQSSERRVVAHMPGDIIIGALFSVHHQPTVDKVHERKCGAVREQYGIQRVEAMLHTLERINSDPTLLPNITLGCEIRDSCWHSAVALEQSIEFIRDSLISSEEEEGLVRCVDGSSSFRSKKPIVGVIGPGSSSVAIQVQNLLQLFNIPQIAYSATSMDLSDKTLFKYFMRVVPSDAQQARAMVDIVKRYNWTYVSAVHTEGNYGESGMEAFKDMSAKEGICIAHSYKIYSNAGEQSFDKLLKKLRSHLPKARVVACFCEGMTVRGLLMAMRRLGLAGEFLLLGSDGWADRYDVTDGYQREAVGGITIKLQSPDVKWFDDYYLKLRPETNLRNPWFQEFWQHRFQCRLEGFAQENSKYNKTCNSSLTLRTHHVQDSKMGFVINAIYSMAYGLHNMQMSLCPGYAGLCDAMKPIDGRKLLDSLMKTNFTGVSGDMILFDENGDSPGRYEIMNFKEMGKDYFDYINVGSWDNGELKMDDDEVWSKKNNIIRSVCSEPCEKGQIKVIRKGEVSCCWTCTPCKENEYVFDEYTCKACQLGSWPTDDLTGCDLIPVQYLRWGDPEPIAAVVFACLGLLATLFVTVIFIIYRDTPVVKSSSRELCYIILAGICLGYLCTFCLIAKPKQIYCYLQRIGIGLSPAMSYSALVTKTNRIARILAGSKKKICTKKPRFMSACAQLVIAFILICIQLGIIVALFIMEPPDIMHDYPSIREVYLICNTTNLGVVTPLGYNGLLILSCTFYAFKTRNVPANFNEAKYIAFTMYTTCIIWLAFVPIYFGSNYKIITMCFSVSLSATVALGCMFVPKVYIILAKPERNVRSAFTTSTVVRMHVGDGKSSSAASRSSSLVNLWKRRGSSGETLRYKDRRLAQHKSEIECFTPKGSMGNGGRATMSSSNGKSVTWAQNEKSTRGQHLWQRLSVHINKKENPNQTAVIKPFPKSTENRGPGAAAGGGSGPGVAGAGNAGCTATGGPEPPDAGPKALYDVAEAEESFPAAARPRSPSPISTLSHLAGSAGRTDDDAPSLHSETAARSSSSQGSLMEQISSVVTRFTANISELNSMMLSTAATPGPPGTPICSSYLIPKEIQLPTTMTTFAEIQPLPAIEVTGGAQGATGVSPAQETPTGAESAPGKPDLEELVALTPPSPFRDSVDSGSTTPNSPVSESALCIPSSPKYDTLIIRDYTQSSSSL

Row | SMILES | Activity [1] [%] | IC50 [4] [nM] | other results
1 | COc1cccc(C#Cc2ccc(C)cn2)c1 | 50 |  | 
2 | O=Cc1ccc(C#Cc2cncnc2)cc1 |  |  | EC50 [2]: 7900 nM
3 | O=C(Nc1ccc(Cl)cc1CN1C(=O)c2ccccc2C1=O)c1ccccc1O |  |  | Activity [3]: < 70%
4 | Clc1ccc(C#Cc2cncnc2)cc1 |  |  | EC50 [2]: 3900 nM
5 | O=C(Nc1cccc(F)c1)c1cccc(Cl)c1 | 58 |  | EC50 [4]: 297 nM
6 | FC(F)(F)c1cccc(C#Cc2cncnc2)c1 | 100 | 450 | 
7 | Fc1cccc(/C=N/N=C/c2cccc(F)c2)c1 |  |  | Activity [3]: < 70%
8 | CCc1ccc(C#Cc2cncnc2)cc1 |  |  | EC50 [2]: 18800 nM
9 | N#Cc1cccc(C(=O)Nc2cc(-c3ccccc3)nn2-c2ccccc2)c1 |  |  | Activity [3]: < 70%
10 | Cc1ccc(C#Cc2cncnc2)cc1 |  |  | Activity [3]: 99%; EC50 [2]: 3300 nM
11 | Cc1ccc(C#Cc2cncc(Br)c2)nc1 | 50 |  | 
12 | Fc1cc(F)cc(C#Cc2cncnc2)c1 | 100 | 6400 | 

More lines, main results first:

Row | Activity [1] [%] | IC50 [4] [nM] | SMILES | other results
13 | 100 | 350 | Cc1cc(C#Cc2cncnc2)ccc1F | 
14 | 58 | 11200 | Cc1ccc(C)c(C#Cc2cncnc2)c1 | 
15 | 71 | 480 | C(#Cc1cncnc1)c1ccccc1 | Ki [5]: 126 nM
16 | 100 | 34 | Clc1cccc(C#Cc2cncnc2)c1 | 
17 | 100 | 7 | Cc1cccc(C#Cc2cncnc2)c1 | 
18 | 100 | 7800 | C(#Cc1cncnc1)c1ccc(-c2ccccc2)cc1 | 
